Key:
Canis familiaris [1] = species: Canis familiaris; experiment: Maximum percent change in repolarization at 30 uM concentration on Canine Purkinje fibers.; format: functional, Canis lupus familiaris, Purkinje fiber
Method in brief: (§1)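 Isolated canine Purkinje fibers were superfused with physiological saline gassed with 95% O2/5% CO2 (pH 7.35–7.40) at 36 ± 0.5 °C. Paced at 1.0 Hz with 2-ms pulses at twice diastolic threshold. After up to 1 h stabilization, compounds were tested over 10^-8 to 10^-3 M, 30 min per concentration, one compound per fiber, with vehicle controls. Intracellular microelectrodes (3 M KCl) recorded Vmax and APD95; maximum percent change from control is reported with its concentration.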

Canis familiaris [2] = species: Canis familiaris; experiment: Maximum percent change in conduction time (CT) at 1 uM concentration tested on Canine ventricular muscle fibre; format: functional, Canis lupus familiaris, Muscle tissue
Method in brief: (§2)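 Canine right ventricular papillary muscle strips were superfused at 36 ± 0.5 °C with saline gassed with 95% O2/5% CO2. Diastolic threshold was found with 2-ms stimuli at 4000 ms cycle length, then pacing at 4× threshold for 60 min equilibration. FRP was measured at 1000 ms cycle length by S1-S2 premature stimulus after every tenth S1. Conduction time came from a bipolar electrogram. Various compound concentrations were tested, one compound per strip, with vehicle controls. Percent change from control was taken at 10 µM, or the maximum change with its concentration; for N ≥ 3, mean with range.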

Canis familiaris [3] = species: Canis familiaris; experiment: Maximum percent change in functional refractory period (FRP) at 100 uM on Canine ventricular muscle fibre.; parameters: species or system Canis lupus familiaris, Muscle tissue; method in brief: as §2
Canis familiaris [4] = species: Canis familiaris; experiment: Maximum percent change in conduction time (CT) at 100 uM concentration tested on Canine ventricular muscle fibre; format: functional, Canis lupus familiaris, Muscle tissue; method in brief: as §2
Canis familiaris [5] = species: Canis familiaris; experiment: Percent change from control in the rate of rise of phase 0 of the action potential at 10 uM concentration on Canine Purkinje fibers.; value ranges from -32-3; parameters: species or system Canis lupus familiaris, Purkinje fiber; details: dog, in vitro
Canis familiaris [6] = species: Canis familiaris; experiment: Percent change from control in the functional refractory period (FRP) at 10 uMconc. on Canine ventricular muscle fibre.; value ranges from -4-17; parameters: species or system Canis lupus familiaris, Muscle tissue
Canis familiaris [7] = species: Canis familiaris; experiment: Maximum percent change in repolarization at 10 uM concentration on Canine Purkinje fibers.; format: functional, Canis lupus familiaris, Purkinje fiber; method in brief: as §1
Canis familiaris [8] = species: Canis familiaris; experiment: Maximum percent change in conduction time (CT) at 10 uM concentration tested on Canine ventricular muscle fibre; format: functional, Canis lupus familiaris, Muscle tissue; method in brief: as §2
Canis familiaris [9] = species: Canis familiaris; experiment: Maximum percent change in functional refractory period (FRP) at 0.1 uM on Canine ventricular muscle fibre.; parameters: species or system Canis lupus familiaris, Muscle tissue; method in brief: as §2
Canis familiaris [10] = species: Canis familiaris; experiment: Percent change in repolarization at 10 Purkinje fibers.; value ranges from 0-25; format: functional, Canis lupus familiaris, Purkinje fiber
Method in brief: (§3)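 Canine Purkinje fibers were held in oxygenated (95% O2–5% CO2) physiological saline, pH 7.35–7.40, at 36 ± 0.5 °C and paced at 1.0 Hz with 2-ms pulses at twice diastolic threshold. Intracellular microelectrodes (3 M KCl) recorded Vmax and APD95 simultaneously. After up to 1 h of stabilization, compounds were tested from 10^-8 to 10^-3 M with 30 min per concentration. One compound per fiber, with vehicle controls. For N ≥ 3, values are the mean with the range.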

Cavia porcellus [11] = species: Cavia porcellus; experiment: Concentration of compound ( ) which gives a 20% decrease in contractile force was tested on papillary muscle of guinea pig, activity was expressed as EC-20.; format: functional; details: Muscle tissue
Method in brief: (§4)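 Contractile force measured in an isolated cardiac muscle preparation. Value is the concentration giving a 20% decrease in force of contraction. NR marks that this decrease was not reached. Values come from individual experiments; for N ≥ 3, the mean is given with the range.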

Canis familiaris [12] = species: Canis familiaris; experiment: (§5) Maximum Percent change from control in the rate of rise of phase 0 of the action potential at 100 uM concentration on Canine Purkinje fibers.; parameters: species or system Canis lupus familiaris, Purkinje fiber; method in brief: as §1
Canis familiaris [13] = species: Canis familiaris; experiment: Percent change from control in conduction time (CT) at 10 uM concentration tested on Canine ventricular muscle fibre.; M is minimal(<10% change in CT); format: functional; details: Canis lupus familiaris, Muscle tissue; method in brief: as §2
Canis familiaris [14] = species: Canis familiaris; experiment: Maximum percent change in repolarization at 100 uM concentration on Canine Purkinje fibers.; format: functional, Canis lupus familiaris, Purkinje fiber; method in brief: as §1
Canis familiaris [15] = species: Canis familiaris; experiment: Maximum percent change in repolarization at 1 uM concentration on Canine Purkinje fibers.; format: functional, Canis lupus familiaris, Purkinje fiber; method in brief: as §1
Canis familiaris [16] = species: Canis familiaris; experiment: as §5; format: organism-based, Canis lupus familiaris, Purkinje fiber; details: dog, in vitro; method in brief: as §1
Canis familiaris [17] = species: Canis familiaris; experiment: Maximum percent change in repolarization at 0.1 uM concentration on Canine Purkinje fibers.; format: functional, Canis lupus familiaris, Purkinje fiber; method in brief: as §1
Cavia porcellus [18] = species: Cavia porcellus; experiment: Concentration of compound which gives a 20% decrease in contractile force was tested from individual experiment on papillary muscle of guinea pig, activity was expressed as EC-20.; NR is not reached.; format: functional; details: Muscle tissue; method in brief: as §4
Canis familiaris [19] = species: Canis familiaris; experiment: Percent change in repolarization at 10 Purkinje fibers; value ranges from 3-4.; format: functional, Canis lupus familiaris, Purkinje fiber; method in brief: as §3
Canis familiaris [20] = species: Canis familiaris; experiment: Percent change from control in the rate of rise of phase 0 of the action potential at 10 uM concentration on Canine Purkinje fibers.; value ranges from -36.0-1.0; parameters: species or system Canis lupus familiaris, Purkinje fiber; details: dog, in vitro
Canis familiaris [21] = species: Canis familiaris; experiment: Percent change in functional refractory period (FRP) at 10 uM on Canine ventricular muscle fibre.; parameters: species or system Canis lupus familiaris, Muscle tissue
Canis familiaris [22] = species: Canis familiaris; experiment: Maximum Percent change from control in the rate of rise of phase 0 of the action potential at 30 uM concentration on Canine Purkinje fibers.; parameters: species or system Canis lupus familiaris, Purkinje fiber; details: dog, in vitro; method in brief: as §1
Canis familiaris [23] = species: Canis familiaris; experiment: Percent change from control in conduction time (CT) at 10 uM concentration tested on Canine ventricular muscle fibre.; format: functional, Canis lupus familiaris, Muscle tissue; method in brief: as §2
Canis familiaris [24] = species: Canis familiaris; experiment: Maximum Percent change from control in the rate of rise of phase 0 of the action potential at 10 uM concentration on Canine Purkinje fibers.; format: functional, Canis lupus familiaris, Purkinje fiber; details: dog, in vitro; method in brief: as §1
Canis familiaris [25] = species: Canis familiaris; experiment: Percent change in repolarization at 10 Purkinje fibers.; value ranges from -23-17; format: functional, Canis lupus familiaris, Purkinje fiber; method in brief: as §3
Canis familiaris [26] = species: Canis familiaris; experiment: Percent change from control in the functional refractory period (FRP) at 10 uM conc. on Canine ventricular muscle fibre.; parameters: species or system Canis lupus familiaris, Muscle tissue; method in brief: as §2
[27] = Maximum Percent change from control in the rate of rise of phase 0 of the action potential at 30 uM concentration on Canine Purkinje fibers; CB is conduction block.; format: functional, tissue-based; details: Purkinje fiber; method in brief: as §1
Cavia porcellus [28] = species: Cavia porcellus; experiment: Concentration of compound which gives a 20% decrease in contractile force was tested on papillary muscle of guinea pig, activity was expressed as EC-20.; format: functional; details: Muscle tissue; method in brief: as §4
Canis familiaris [29] = species: Canis familiaris; experiment: Percent change from control in the rate of rise of phase 0 of the action potential at 10 uM concentration on Canine Purkinje fibers.; parameters: species or system Canis lupus familiaris, Purkinje fiber; details: dog, in vitro
Canis familiaris [30] = species: Canis familiaris; experiment: Maximum percent change in repolarization at 100 uM concentration on Canine Purkinje fibers.; value ranges from 14-20; format: functional, Canis lupus familiaris, Purkinje fiber; method in brief: as §1
Canis familiaris [31] = species: Canis familiaris; experiment: Percent change from control in conduction time (CT) at 10 uM concentration tested on Canine ventricular muscle fibre.; value ranges from -11.0-0; format: functional, Canis lupus familiaris, Muscle tissue; method in brief: as §2
Canis familiaris [32] = species: Canis familiaris; experiment: The maximum percent change in action potential (Vmax ) at concentration observed (0.1 uM ) was tested on Canine Purkinje fibers.; parameters: species or system Canis lupus familiaris, Purkinje fiber; details: dog, in vitro; method in brief: as §3
Canis familiaris [33] = species: Canis familiaris; experiment: Percent change in repolarization at 10 Purkinje fibers; value ranges from -3.0-7.0.; format: functional, Canis lupus familiaris, Purkinje fiber; method in brief: as §3
Canis familiaris [34] = species: Canis familiaris; experiment: Percent change from control in the functional refractory period (FRP) at 10 uM conc. on Canine ventricular muscle fibre.; value ranges from 11-23; parameters: species or system Canis lupus familiaris, Muscle tissue; method in brief: as §2
Canis familiaris [35] = species: Canis familiaris; experiment: The maximum Percent change from control in the rate of rise of phase 0 of the action potential at 1 uM concentration on Canine Purkinje fibers.; parameters: species or system Canis lupus familiaris, Purkinje fiber; details: dog; method in brief: as §3
Canis familiaris [36] = species: Canis familiaris; experiment: Maximum percent change in conduction time (CT) at 0.1 uM concentration tested on Canine ventricular muscle fibre; format: functional, Canis lupus familiaris, Muscle tissue; method in brief: as §2
Canis familiaris [37] = species: Canis familiaris; experiment: The maximum Percent change from control in the rate of rise of phase 0 of the action potential at 100 uM concentration on Canine Purkinje fibers.; parameters: species or system Canis lupus familiaris, Purkinje fiber; details: dog; method in brief: as §3
Canis familiaris [38] = species: Canis familiaris; experiment: Percent change from control in the rate of rise of phase 0 of the action potential at 10 uM concentration on Canine Purkinje fibers.; value ranges from 0-2; parameters: species or system Canis lupus familiaris, Purkinje fiber; details: dog, in vitro
Canis familiaris [39] = species: Canis familiaris; experiment: Maximum percent change in functional refractory period (FRP) at 10 uM on Canine ventricular muscle fibre.; parameters: species or system Canis lupus familiaris, Muscle tissue; method in brief: as §2

CCN(CC)CCCNC(=O)c1[nH]c(C)c(C)c1C
APD95 (Canis familiaris [1]): 26% | CT (Canis familiaris [2]): 6% | FRP (Canis familiaris [3]): 28% | CT (Canis familiaris [4]): 8% | Vmax (Canis familiaris [5]): -14.3% | FRP (Canis familiaris [6]): 5.7% | APD95 (Canis familiaris [7]): 7% | CT (Canis familiaris [8]): -9% | FRP (Canis familiaris [9]): 4% | APD95 (Canis familiaris [10]): 8.3% | EC20 (Cavia porcellus [11]): 50 µM | Vmax (uM) (Canis familiaris [12]): -15% | CT (Canis familiaris [13]): Minimal | APD95 (Canis familiaris [14]): -5%

CCN(CC)CCCNC(=O)c1c(C)[nH]c(C)c1C
APD95 (Canis familiaris [15]): 6% | CT (Canis familiaris [2]): -3% | Vmax (Canis familiaris [16]): -37% | APD95 (Canis familiaris [17]): 5% | FRP (Canis familiaris [3]): 16% | EC20 (Cavia porcellus [18]): Not reached | APD95 (Canis familiaris [19]): 3.7% | Vmax (Canis familiaris [20]): -13% | FRP (Canis familiaris [21]): 4% | APD95 (Canis familiaris [7]): 4% | CT (Canis familiaris [13]): Minimal | Vmax (Canis familiaris [22]): -14%

CCN(CC)CCNC(=O)c1cc2cccc(OCc3ccccc3)c2[nH]1
APD95 (Canis familiaris [1]): -25% | FRP (Canis familiaris [3]): 10% | CT (Canis familiaris [4]): 4% | CT (Canis familiaris [23]): -13% | Vmax (Canis familiaris [24]): -30% | APD95 (Canis familiaris [7]): 17% | APD95 (Canis familiaris [25]): -7% | FRP (Canis familiaris [26]): 2% | Vmax [27]: Conduction block | EC20 (Cavia porcellus [28]): 6 µM | Vmax (Canis familiaris [22]): -66% | Vmax (Canis familiaris [29]): -37.7%

CCN(CC)CCNC(=O)c1ccc(NC(C)=O)cc1 [ACECAINIDE]
APD95 (Canis familiaris [30]): 16.3% | CT (Canis familiaris [2]): -9% | FRP (Canis familiaris [3]): 31% | CT (Canis familiaris [31]): -9.7% | CT (Canis familiaris [4]): 6% | Vmax (Canis familiaris [32]): 6% | APD95 (Canis familiaris [33]): 3% | FRP (Canis familiaris [34]): 16.8% | Vmax (Canis familiaris [35]): 2% | CT (Canis familiaris [36]): -11% | Vmax (Canis familiaris [37]): 5% | Vmax (Canis familiaris [38]): 1% | FRP (Canis familiaris [39]): 23%

Source: ChEMBL document CHEMBL1124429, “Heterocyclic analogues of benzamide antiarrhythmic agents” (J Med Chem, 1989)
